{"source": "ChEMBL document CHEMBL1781898", "about": "“Orally active achiral N-hydroxyformamide inhibitors of ADAM-TS4 (aggrecanase-1) and ADAM-TS5 (aggrecanase-2) for the treatment of osteoarthritis” (Bioorg Med Chem Lett, 2011)", "key": {"[1]": {"target": "T1, A disintegrin and metalloproteinase with thrombospondin motifs 5 (Homo sapiens, UniProt Q9UNA0)", "T1 sequence (Q9UNA0 whole entry)": "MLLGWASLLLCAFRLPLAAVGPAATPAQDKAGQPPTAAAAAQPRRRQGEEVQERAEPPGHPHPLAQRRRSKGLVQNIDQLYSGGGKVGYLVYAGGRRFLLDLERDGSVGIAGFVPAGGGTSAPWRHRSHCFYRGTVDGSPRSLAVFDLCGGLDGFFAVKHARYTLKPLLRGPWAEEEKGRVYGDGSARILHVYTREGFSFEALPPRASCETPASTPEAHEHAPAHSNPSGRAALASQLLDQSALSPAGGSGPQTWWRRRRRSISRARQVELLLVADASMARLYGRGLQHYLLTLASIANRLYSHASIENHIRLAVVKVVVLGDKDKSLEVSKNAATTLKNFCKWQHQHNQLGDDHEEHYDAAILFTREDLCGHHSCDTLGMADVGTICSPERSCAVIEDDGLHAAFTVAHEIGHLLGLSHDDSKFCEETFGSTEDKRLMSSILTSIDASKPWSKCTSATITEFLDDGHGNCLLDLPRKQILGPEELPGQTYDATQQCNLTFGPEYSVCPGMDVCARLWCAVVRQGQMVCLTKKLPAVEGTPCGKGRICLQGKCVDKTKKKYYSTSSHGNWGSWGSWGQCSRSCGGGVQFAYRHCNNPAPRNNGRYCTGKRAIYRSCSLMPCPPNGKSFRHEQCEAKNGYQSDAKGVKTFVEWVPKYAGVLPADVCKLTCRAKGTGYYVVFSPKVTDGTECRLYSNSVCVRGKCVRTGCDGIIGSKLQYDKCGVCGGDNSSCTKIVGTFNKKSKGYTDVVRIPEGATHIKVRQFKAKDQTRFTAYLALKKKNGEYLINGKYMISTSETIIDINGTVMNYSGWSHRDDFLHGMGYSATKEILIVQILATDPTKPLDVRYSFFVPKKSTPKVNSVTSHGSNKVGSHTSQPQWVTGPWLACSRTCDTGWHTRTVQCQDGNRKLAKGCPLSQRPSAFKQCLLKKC", "assay": "Inhibition of ADAMTS-5 assessed as substrate cleavage after 16 hrs by fluorescence assay", "how_it_was_run": "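Enzyme inhibition IC50s derived from at least six measurements, standard errors normally <5% within an assay; a standard compound run to keep assay-to-assay variability within twofold.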"}, "[2]": {"assay": "Half life in mouse", "type": "ADME, organism-based", "settings": "in vivo"}, "[3]": {"assay": "Apparent permeability across apical to basolateral side in human Caco2 cells at 10 uM", "type": "ADME, cell-based", "settings": "Caco-2"}, "Cytochrome P450 1A2": {"target": "T2, Cytochrome P450 1A2 (Homo sapiens, UniProt P05177)", "T2 sequence (P05177 whole entry)": "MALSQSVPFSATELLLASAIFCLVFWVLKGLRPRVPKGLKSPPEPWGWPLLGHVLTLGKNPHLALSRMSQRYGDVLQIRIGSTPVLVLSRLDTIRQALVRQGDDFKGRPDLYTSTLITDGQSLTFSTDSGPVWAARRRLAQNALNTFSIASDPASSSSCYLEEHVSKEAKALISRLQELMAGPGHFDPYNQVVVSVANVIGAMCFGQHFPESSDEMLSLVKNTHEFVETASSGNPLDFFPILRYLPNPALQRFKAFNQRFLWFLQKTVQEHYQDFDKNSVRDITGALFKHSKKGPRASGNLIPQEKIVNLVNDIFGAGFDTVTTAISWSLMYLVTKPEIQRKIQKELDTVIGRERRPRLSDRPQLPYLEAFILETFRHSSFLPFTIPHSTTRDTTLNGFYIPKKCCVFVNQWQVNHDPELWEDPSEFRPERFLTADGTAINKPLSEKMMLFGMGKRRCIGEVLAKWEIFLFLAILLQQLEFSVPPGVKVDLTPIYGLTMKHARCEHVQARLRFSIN", "assay": "Inhibition of CYP1A2", "type": "ADME", "how_it_was_run": "(§1)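 Inhibition of cytochrome P450 isoforms 1A2, 2C9, 2C19, 2D6 and 3A4, reported as pIC50.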"}, "Cytochrome P450 2D6": {"target": "Cytochrome P450 2D6 (Homo sapiens, UniProt P10635)", "sequence (P10635 whole entry)": "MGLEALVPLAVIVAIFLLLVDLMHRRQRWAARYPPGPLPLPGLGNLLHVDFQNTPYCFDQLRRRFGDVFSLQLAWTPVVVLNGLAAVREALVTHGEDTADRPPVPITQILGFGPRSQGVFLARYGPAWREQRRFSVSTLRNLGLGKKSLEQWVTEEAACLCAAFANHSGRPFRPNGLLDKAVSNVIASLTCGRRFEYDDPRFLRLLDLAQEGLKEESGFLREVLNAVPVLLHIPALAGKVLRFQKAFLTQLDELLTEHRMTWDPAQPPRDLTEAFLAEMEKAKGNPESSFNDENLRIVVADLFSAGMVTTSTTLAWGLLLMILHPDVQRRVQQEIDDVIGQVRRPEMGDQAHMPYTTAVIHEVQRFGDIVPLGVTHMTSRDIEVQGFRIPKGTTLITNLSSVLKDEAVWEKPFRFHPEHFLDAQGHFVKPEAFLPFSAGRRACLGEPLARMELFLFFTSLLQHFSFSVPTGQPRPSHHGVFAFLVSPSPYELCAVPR", "assay": "Inhibition of CYP2D6", "type": "ADME", "how_it_was_run": "as §1"}, "[4]": {"assay": "Oral bioavailability in rat", "type": "ADME, organism-based", "settings": "in vivo"}, "Homo sapiens [5]": {"species": "Homo sapiens", "assay": "Inhibition of aggrecanase activity in IL-1, OSM and plasminogen-stimulated human articular cartilage explant assessed as reduction in CTXII peptide release at 10 uM after 21 days", "how_it_was_run": "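Human cartilage stimulated with interleukin-1, oncostatin-M and plasminogen for 21 days, without or with 10 µM compound.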"}, "[6]": {"assay": "Lipophilicity, log D of the compound", "type": "physicochemical", "settings": "octanol/water"}, "[7]": {"assay": "Free drug level in rat", "type": "ADME, organism-based", "settings": "in vivo"}, "[8]": {"assay": "Volume of distribution at steady state in mouse", "type": "ADME, organism-based", "settings": "in vivo, read-out: Vdss"}, "Cytochrome P450 2C19": {"target": "Cytochrome P450 2C19 (Homo sapiens, UniProt P33261)", "sequence (P33261 whole entry)": "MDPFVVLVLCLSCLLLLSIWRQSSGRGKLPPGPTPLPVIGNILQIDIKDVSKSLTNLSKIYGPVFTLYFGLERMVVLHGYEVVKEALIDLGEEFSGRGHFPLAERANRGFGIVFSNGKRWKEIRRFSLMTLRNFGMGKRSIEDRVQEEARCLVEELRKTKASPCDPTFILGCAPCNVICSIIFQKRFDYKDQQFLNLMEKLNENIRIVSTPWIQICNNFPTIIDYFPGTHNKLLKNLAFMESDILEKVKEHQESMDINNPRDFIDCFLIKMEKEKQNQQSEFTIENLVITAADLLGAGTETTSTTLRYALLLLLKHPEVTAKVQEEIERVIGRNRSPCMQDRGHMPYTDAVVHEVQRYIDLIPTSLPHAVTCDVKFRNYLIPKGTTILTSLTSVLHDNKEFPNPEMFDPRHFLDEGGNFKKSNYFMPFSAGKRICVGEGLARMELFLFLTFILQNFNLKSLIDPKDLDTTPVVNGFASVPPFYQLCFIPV", "assay": "Inhibition of CYP2C19", "type": "ADME", "how_it_was_run": "as §1"}, "[9]": {"assay": "Apparent permeability across basolateral to apical side in human Caco2 cells at 10 uM", "type": "ADME, cell-based", "settings": "Caco-2"}, "[10]": {"target": "Voltage-gated inwardly rectifying potassium channel KCNH2 (Homo sapiens, UniProt Q12809)", "sequence (Q12809 whole entry)": "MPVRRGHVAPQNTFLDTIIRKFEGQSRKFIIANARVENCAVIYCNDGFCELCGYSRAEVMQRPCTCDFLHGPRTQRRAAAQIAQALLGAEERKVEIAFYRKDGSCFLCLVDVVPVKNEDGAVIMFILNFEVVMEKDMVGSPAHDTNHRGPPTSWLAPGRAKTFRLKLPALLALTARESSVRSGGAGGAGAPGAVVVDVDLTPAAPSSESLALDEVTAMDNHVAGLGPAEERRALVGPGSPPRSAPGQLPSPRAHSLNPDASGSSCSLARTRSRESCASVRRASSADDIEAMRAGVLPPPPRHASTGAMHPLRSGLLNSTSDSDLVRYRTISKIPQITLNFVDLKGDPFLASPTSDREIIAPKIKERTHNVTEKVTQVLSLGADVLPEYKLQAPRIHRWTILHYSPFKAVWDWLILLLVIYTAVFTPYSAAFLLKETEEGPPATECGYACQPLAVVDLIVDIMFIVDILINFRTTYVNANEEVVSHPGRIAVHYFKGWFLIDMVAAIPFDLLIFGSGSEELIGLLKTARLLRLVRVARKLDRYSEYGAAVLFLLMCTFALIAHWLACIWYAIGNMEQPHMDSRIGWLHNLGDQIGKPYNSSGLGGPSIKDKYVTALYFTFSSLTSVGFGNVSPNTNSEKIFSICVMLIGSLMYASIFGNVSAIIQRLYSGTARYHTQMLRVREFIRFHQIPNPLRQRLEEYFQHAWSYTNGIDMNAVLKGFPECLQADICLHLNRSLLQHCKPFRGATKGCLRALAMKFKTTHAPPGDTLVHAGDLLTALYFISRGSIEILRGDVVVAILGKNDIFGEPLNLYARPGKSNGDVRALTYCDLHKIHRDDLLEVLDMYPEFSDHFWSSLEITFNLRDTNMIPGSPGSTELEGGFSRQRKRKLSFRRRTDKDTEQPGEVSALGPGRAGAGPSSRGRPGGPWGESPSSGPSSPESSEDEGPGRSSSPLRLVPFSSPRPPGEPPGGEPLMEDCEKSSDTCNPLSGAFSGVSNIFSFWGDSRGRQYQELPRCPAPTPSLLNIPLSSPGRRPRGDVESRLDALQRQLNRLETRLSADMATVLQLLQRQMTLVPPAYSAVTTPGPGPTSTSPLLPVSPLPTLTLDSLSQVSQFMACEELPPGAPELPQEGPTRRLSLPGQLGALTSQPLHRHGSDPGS"}, "Cavia porcellus": {"test_system": "Cavia porcellus", "assay": "Inhibition of ADAMTS4 in sc dosed Dunkin hartley guinea pig spontaneous osteoarthritis model assessed as reduction in NITEGE release in medial cartilage at concentration equivalent to 4 to 7 fold human ADAMTS4 FRET IC50 administered for 7 days", "type": "functional, organism-based", "how_it_was_run": "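Compound given for 7 days via subcutaneous mini-pump; articular cartilage then dissected from medial tibial plateau of hind knee joints and NITEGE neo-epitope levels measured in cartilage extracts versus vehicle-treated animals; significance P < 0.05.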"}, "[11]": {"assay": "Intrinsic clearance in human hepatocytes measured per million cells", "type": "ADME, cell-based, Liver, Hepatocyte", "how_it_was_run": "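Human hepatocyte metabolism; intrinsic clearance expressed as μL/min/10⁶ cells, reported as mean of six separate experiments.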"}, "Homo sapiens [12]": {"species": "Homo sapiens", "assay": "Inhibition of aggrecanase activity in IL-1, OSM and plasminogen-stimulated human articular cartilage explant assessed as reduction in CTXII peptide release at 10 uM after 14 days"}, "[13]": {"assay": "Oral bioavailability in dog", "type": "ADME, organism-based, Canis lupus familiaris", "settings": "in vivo"}, "Cytochrome P450 3A4": {"target": "Cytochrome P450 3A4 (Homo sapiens, UniProt P08684)", "sequence (P08684 whole entry)": "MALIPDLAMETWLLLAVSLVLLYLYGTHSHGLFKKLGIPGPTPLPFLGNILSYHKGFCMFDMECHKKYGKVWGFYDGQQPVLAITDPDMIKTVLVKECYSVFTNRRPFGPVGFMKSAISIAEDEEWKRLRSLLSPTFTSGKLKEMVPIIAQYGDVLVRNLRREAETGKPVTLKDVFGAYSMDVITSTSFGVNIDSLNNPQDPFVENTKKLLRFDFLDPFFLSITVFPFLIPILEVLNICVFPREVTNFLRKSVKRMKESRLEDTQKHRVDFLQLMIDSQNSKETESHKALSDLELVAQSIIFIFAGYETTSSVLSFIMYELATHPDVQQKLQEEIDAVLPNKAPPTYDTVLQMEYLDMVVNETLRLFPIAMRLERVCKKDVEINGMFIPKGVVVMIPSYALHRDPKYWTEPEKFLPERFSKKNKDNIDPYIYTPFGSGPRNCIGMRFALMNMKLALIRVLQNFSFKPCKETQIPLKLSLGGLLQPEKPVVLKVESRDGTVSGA", "assay": "Inhibition of CYP3A4", "type": "ADME", "how_it_was_run": "as §1"}, "[14]": {"assay": "Thermodynamic solubility of the compound in phosphate buffer at pH 7.4 after 24 hrs", "type": "physicochemical", "settings": "read-out: Therm_solubility"}, "Cytochrome P450 2C9": {"target": "Cytochrome P450 2C9 (Homo sapiens, UniProt P11712)", "sequence (P11712 whole entry)": "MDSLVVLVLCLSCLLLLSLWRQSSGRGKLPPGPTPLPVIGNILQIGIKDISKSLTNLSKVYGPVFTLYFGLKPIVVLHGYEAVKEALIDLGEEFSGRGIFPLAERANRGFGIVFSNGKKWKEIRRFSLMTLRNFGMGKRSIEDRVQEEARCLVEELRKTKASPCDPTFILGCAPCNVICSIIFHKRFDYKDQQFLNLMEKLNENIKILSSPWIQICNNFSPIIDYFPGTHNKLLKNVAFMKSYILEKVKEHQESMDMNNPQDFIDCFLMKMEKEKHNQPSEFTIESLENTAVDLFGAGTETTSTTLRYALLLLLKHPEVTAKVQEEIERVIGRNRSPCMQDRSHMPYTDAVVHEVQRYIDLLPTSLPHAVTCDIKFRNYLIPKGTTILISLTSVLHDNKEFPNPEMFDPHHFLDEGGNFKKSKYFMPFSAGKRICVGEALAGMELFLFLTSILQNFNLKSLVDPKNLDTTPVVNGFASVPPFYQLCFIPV", "assay": "Inhibition of CYP2C9", "type": "ADME", "how_it_was_run": "as §1"}, "[15]": {"assay": "Free drug level in dog", "type": "ADME, organism-based, Canis lupus familiaris", "settings": "in vivo"}, "[16]": {"assay": "Clearance in dog at 1 mg/kg, iv and 1 mg/kg, po", "type": "ADME, organism-based, Canis lupus familiaris", "settings": "in vivo"}, "[17]": {"assay": "Free drug level in human", "type": "ADME, organism-based", "settings": "in vivo"}, "[18]": {"assay": "Clearance in mouse", "type": "ADME, organism-based", "settings": "in vivo"}, "[19]": {"assay": "Volume of distribution at steady state in dog at 1 mg/kg, iv and 1 mg/kg, po", "type": "ADME, organism-based, Canis lupus familiaris", "settings": "in vivo, read-out: Vdss"}, "[20]": {"assay": "Volume of distribution at steady state in rat at 2 mg/kg, iv and 3 to 10 mg/kg, po", "type": "ADME, organism-based", "settings": "in vivo, read-out: Vdss"}, "[21]": {"assay": "Half life in rat at 2 mg/kg, iv and 3 to 10 mg/kg, po", "type": "ADME, organism-based", "settings": "in vivo"}, "[22]": {"assay": "Intrinsic clearance in human liver microsomes", "type": "ADME, Microsome", "how_it_was_run": "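Human liver microsome metabolism; intrinsic clearance expressed as μL/min/mg, reported as mean of eight separate experiments.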"}}, "note": "pIC50: −log10 of the molar value. Active and inactive are the calls of the source. The calls are words filed in the database; no cut-off is given here."}
{"smiles": "Cc1noc(C)c1CCC1CCN(S(=O)(=O)C[C@](C)(C[C@H](C)c2ncc(F)cn2)N(O)C=O)CC1", "values": [{"measurement": "pIC50", "setting": "[1]", "value": 7.64}, {"measurement": "half-life", "setting": "[2]", "value": 5.4, "unit": "h"}, {"measurement": "Papp A→B at 10 µM", "setting": "[3]", "value": 5.3, "unit": "×10⁻⁶ cm/s"}, {"measurement": "inhibition (INH)", "setting": "Cytochrome P450 1A2", "value": "Not Active"}, {"measurement": "inhibition (INH)", "setting": "Cytochrome P450 2D6", "value": "Not Active"}, {"measurement": "bioavailability", "setting": "[4]", "value": 1, "unit": "%"}, {"measurement": "inhibition", "setting": "Homo sapiens [5]", "value": "Active"}, {"measurement": "logD", "setting": "[6]", "value": 1.6}, {"measurement": "fraction unbound", "setting": "[7]", "value": 0.22}, {"measurement": "Vd", "setting": "[8]", "value": 7.2, "unit": "L/kg"}, {"measurement": "inhibition (INH)", "setting": "Cytochrome P450 2C19", "value": "Not Active"}, {"measurement": "Papp B→A at 10 µM", "setting": "[9]", "value": 10.9, "unit": "×10⁻⁶ cm/s"}, {"measurement": "pIC50", "setting": "[10]", "value": 4.19}, {"measurement": "inhibition", "setting": "Cavia porcellus", "value": "Active"}, {"measurement": "hepatocyte CLint", "setting": "[11]", "value": "< 2", "unit": "µL/min/1e6 cells"}, {"measurement": "inhibition", "setting": "Homo sapiens [12]", "value": "Active"}, {"measurement": "bioavailability", "setting": "[13]", "value": 20, "unit": "%"}, {"measurement": "inhibition (INH)", "setting": "Cytochrome P450 3A4", "value": "Not Active"}, {"measurement": "solubility thermodynamic at 24 h", "setting": "[14]", "value": 150, "unit": "µM"}, {"measurement": "inhibition (INH)", "setting": "Cytochrome P450 2C9", "value": "Not Active"}, {"measurement": "fraction unbound", "setting": "[15]", "value": 0.25}, {"measurement": "clearance", "setting": "[16]", "value": 20.7, "unit": "mL/min/kg"}, {"measurement": "fraction unbound", "setting": "[17]", "value": 0.11}, {"measurement": "clearance", "setting": "[18]", "value": 16.8, "unit": "mL/min/kg"}, {"measurement": "Vd", "setting": "[19]", "value": 9.2, "unit": "L/kg"}, {"measurement": "Vd", "setting": "[20]", "value": 7.4, "unit": "L/kg"}, {"measurement": "half-life", "setting": "[21]", "value": 11, "unit": "h"}, {"measurement": "microsomal CLint", "setting": "[22]", "value": 29.4, "unit": "µL/min/mg"}]}
